Results: ChEMBL document CHEMBL2380300, “Identification of new peptide amides as selective cathepsin L inhibitors: the first step towards selective irreversible inhibitors?” (Bioorg Med Chem Lett, 2013)
Square brackets hold non-standard residues; d marks the D form. Peptide text beside a SMILES is read from it. * marks the point of attachment. ξ: configuration not given here. Bip = N[C@@H](Cc1ccc(-c2ccccc2)cc1)C(=O)O; Phe(4-NH2) = Nc1ccc(C[C@H](N)C(=O)O)cc1; Cbz = O=C(OCc1ccccc1)*; ξPip = O=C(O)C1CCCCN1

How the values were obtained:
Homo sapiens [1] = species: Homo sapiens; assay: Selectivity ratio of Ki for recombinant cathepsin-B (unknown origin) to Ki for recombinant cathepsin-L (unknown origin)
How it was run: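 Selectivity factor FB = Ki(CatB)/Ki(CatL). Both Ki values come from kinetic runs with the recombinant enzymes, each using at least three inhibitor concentrations in duplicate.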

Cathepsin B = Cathepsin B (Homo sapiens, UniProt P07858); assay: Inhibition of recombinant cathepsin-B (unknown origin) using Z-Arg-Arg-AMC as substrate by fluorescence assay
How it was run: (§1)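 Kinetic assay with recombinant enzyme. Peptide amide stock concentrations were set by amino-acid analysis. Ki was derived from at least three inhibitor concentrations, each measured in duplicate.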

Procathepsin L = Procathepsin L (Homo sapiens, UniProt P07711); assay: Inhibition of recombinant cathepsin-L (unknown origin) using Z-Phe-Arg-AMC as substrate by fluorescence assay; how it was run: as §1
Homo sapiens [2] = species: Homo sapiens; assay: Selectivity ratio of Ki for recombinant cathepsin-K (unknown origin) to Ki for recombinant cathepsin-L (unknown origin)
How it was run: (§2)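 FK = Ki(CatK)/Ki(CatL) and FS = Ki(CatS)/Ki(CatL). Each Ki comes from recombinant enzyme kinetics over a minimum of four inhibitor concentrations, each measured in duplicate.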

Homo sapiens [3] = species: Homo sapiens; assay: Selectivity ratio of Ki for recombinant cathepsin-S (unknown origin) to Ki for recombinant cathepsin-L (unknown origin); how it was run: as §2
Cathepsin K = target: T1, Cathepsin K (Homo sapiens, UniProt P43235); assay: Inhibition of recombinant cathepsin-K (unknown origin) using Z-Phe-Arg-AMC as substrate by fluorescence assay
T1 sequence (P43235 whole entry): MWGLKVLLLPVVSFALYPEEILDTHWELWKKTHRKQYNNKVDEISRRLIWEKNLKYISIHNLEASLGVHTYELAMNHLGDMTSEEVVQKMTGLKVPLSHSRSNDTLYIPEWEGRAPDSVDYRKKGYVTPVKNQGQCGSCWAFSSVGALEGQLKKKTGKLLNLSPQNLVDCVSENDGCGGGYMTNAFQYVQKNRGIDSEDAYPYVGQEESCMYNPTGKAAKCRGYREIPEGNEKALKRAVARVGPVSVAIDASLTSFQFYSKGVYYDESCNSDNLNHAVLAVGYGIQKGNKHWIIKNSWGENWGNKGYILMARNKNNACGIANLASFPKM
How it was run: (§3)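 Recombinant enzyme kinetics. Inhibitor stocks were quantified by amino-acid analysis. Ki was obtained from a minimum of four inhibitor concentrations, each run in duplicate.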

Cathepsin S = Cathepsin S (Homo sapiens, UniProt P25774); assay: Inhibition of recombinant cathepsin-S (unknown origin) using Z-Val-Arg-AMC as substrate by fluorescence assay; how it was run: as §3
Chain of Cathepsin S (P25774 whole entry): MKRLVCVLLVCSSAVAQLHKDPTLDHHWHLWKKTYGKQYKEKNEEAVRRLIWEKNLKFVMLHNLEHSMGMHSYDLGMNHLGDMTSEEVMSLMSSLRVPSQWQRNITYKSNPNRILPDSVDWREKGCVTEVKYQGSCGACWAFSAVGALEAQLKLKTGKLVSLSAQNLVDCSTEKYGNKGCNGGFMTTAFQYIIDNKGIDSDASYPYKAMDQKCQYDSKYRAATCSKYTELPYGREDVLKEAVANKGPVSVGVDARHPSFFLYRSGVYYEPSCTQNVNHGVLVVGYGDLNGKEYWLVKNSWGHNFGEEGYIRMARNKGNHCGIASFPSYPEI

Chain of Procathepsin L (P07711 whole entry): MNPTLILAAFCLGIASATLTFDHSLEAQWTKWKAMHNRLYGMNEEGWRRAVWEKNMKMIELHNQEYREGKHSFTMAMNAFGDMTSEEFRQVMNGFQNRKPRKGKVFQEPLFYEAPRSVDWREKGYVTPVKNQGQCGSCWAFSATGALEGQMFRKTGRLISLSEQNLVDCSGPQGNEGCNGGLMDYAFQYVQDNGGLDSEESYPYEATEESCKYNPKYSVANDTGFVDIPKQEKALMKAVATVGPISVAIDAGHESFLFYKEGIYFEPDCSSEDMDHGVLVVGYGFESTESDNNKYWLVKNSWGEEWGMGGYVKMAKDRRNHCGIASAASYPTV

Compound | Ratio Ki (Homo sapiens [1]) | Ki (Cathepsin B) | Ki (Procathepsin L) | Ratio Ki (Homo sapiens [2]) | Ratio Ki (Homo sapiens [3]) | Ki (Cathepsin K) | Ki (Cathepsin S)
NCCCC[C@H](NC(=O)[C@H](Cc1ccc(O)cc1)NC(=O)OCc1ccccc1)C(N)=O (Cbz-Tyr-Lys-NH2) | 96 | 135 µM | 1.4 µM |  |  |  | 
NC(=O)[C@H](Cc1ccc(N)cc1)NC(=O)[C@H](Cc1ccccc1)NC(=O)OCc1ccccc1 (Cbz-Phe-[Phe(4-NH2)]-NH2) | 107 | 2790 µM | 26 µM |  |  |  | 
NCCCC[C@H](NC(=O)[C@H](Cc1ccc(-c2ccccc2)cc1)NC(=O)OCc1ccccc1)C(N)=O (Cbz-[Bip]-Lys-NH2) | 32 | 77 µM | 2.4 µM |  |  |  | 
NCCCC[C@H](NC(=O)[C@H](Cc1ccccc1)NC(=O)c1ccc(-c2ccccc2)cc1)C(N)=O | 9 | 84 µM | 9 µM |  |  |  | 
NCCCC[C@H](NC(=O)[C@H](Cc1ccccc1)NC(=O)CCc1ccc(O)cc1)C(N)=O | 54 | 135 µM | 2.5 µM |  |  |  | 
NCCCC[C@H](NC(=O)[C@H](Cc1ccccc1)NC(=O)c1cc([N+](=O)[O-])ccc1Cl)C(N)=O | 651 | 1760 µM | 2.7 µM |  |  |  | 
CC(C)C[C@H](NC(=O)OCc1ccccc1)C(=O)N[C@@H](Cc1ccccc1)C(=O)N[C@@H](CCCCN)C(N)=O (Cbz-Leu-Phe-Lys-NH2) | 2630 | 1180 µM | 0.45 µM | 473 | 27 | 213 µM | 12 µM
NCCCC[C@H](NC(=O)[C@H](Cc1ccccc1)NC(=O)C1=CCCC1)C(N)=O | 80 | 623 µM | 7.8 µM |  |  |  | 
CN(C)c1ccc(C(=O)N[C@@H](Cc2ccccc2)C(=O)N[C@@H](CCCCN)C(N)=O)cc1 | 9 | 26 µM | 2.9 µM |  |  |  | 
NCCCC[C@H](NC(=O)[C@H](Cc1ccccc1)NC(=O)c1ccnc(-c2cc(C(=O)O)ccn2)c1)C(N)=O | 187 | 860 µM | 4.6 µM |  |  |  | 
NCCCC[C@H](NC(=O)[C@H](Cc1ccc(-c2cccs2)cc1)NC(=O)OCc1ccccc1)C(N)=O | 325 | 39 µM | 0.12 µM | 200 | 233 | 24 µM | 28 µM
CC(C)[C@H](NC(=O)[C@H](Cc1ccccc1)NC(=O)OCc1ccccc1)C(N)=O (Cbz-Phe-Val-NH2) |  |  | 17 µM |  |  |  | 
CC(=O)Oc1ccc(C(=O)N[C@@H](Cc2ccccc2)C(=O)N[C@@H](CCCCN)C(N)=O)cc1 | 272 | 706 µM | 2.6 µM |  |  |  | 
NCCCC[C@H](NC(=O)[C@H](Cc1ccccc1)NC(=O)CCc1ccccc1)C(N)=O | 636 | 2040 µM | 3.2 µM |  |  |  | 
CC(=O)Oc1cccc(C(=O)N[C@@H](Cc2ccccc2)C(=O)N[C@@H](CCCCN)C(N)=O)c1 | 425 | 1020 µM | 2.4 µM |  |  |  | 
NCCCC[C@H](NC(=O)[C@H](Cc1c[nH]c2ccccc12)NC(=O)OCc1ccccc1)C(N)=O (Cbz-Trp-Lys-NH2) | 24 | 100 µM | 4.2 µM |  |  |  | 
N=C(N)NCCC[C@H](NC(=O)OCc1ccccc1)C(=O)N[C@@H](Cc1ccccc1)C(=O)N[C@@H](CCCCN)C(N)=O (Cbz-Arg-Phe-Lys-NH2) | 1760 | 1300 µM | 0.74 µM | 198 | 11 | 147 µM | 8.5 µM
NC(=O)[C@H](CCCC(N)O)NC(=O)[C@H](Cc1ccccc1)NC(=O)OCc1ccccc1 (stereo partly specified) | 64 | 1730 µM | 27 µM |  |  |  | 

The remaining molecules from weak to strong by Ki (Procathepsin L), led by results:

Ratio Ki (Homo sapiens [1]) | Ki (Cathepsin B) | Ki (Procathepsin L) | Ratio Ki (Homo sapiens [2]) | Ratio Ki (Homo sapiens [3]) | Ki (Cathepsin K) | Ki (Cathepsin S) | Compound
111 | 7100 µM | 64 µM |  |  |  |  | CSCC[C@H](NC(=O)[C@H](Cc1ccccc1)NC(=O)OCc1ccccc1)C(N)=O (Cbz-Phe-Met-NH2)
 |  | 28 µM |  |  |  |  | NC(=O)[C@H](N)NC(=O)[C@H](Cc1ccccc1)NC(=O)OCc1ccccc1
12 | 349 µM | 28 µM |  |  |  |  | N=C(N)NCCC[C@H](NC(=O)[C@H](Cc1ccccc1)NC(=O)OCc1ccccc1)C(N)=O (Cbz-Phe-Arg-NH2)
11 | 245 µM | 23 µM |  |  |  |  | Cc1ccccc1-c1ccc(C[C@H](NC(=O)OCc2ccccc2)C(=O)N[C@@H](CCCCN)C(N)=O)cc1
169 | 3390 µM | 20 µM |  |  |  |  | Cc1cccc(C)c1C(=O)N[C@@H](Cc1ccccc1)C(=O)N[C@@H](CCCCN)C(N)=O
 |  | 16 µM |  |  |  |  | C[C@H](NC(=O)[C@H](Cc1ccccc1)NC(=O)OCc1ccccc1)C(N)=O
310 | 4340 µM | 14 µM |  |  |  |  | CC(C)C[C@H](NC(=O)[C@H](Cc1ccccc1)NC(=O)OCc1ccccc1)C(N)=O (Cbz-Phe-Leu-NH2)
 |  | 14 µM |  |  |  |  | NC(=O)[C@H](Cc1c[nH]cn1)NC(=O)[C@H](Cc1ccccc1)NC(=O)OCc1ccccc1 (Cbz-Phe-His-NH2)
506 | 3550 µM | 7 µM |  |  |  |  | NCCCC[C@H](NC(=O)[C@H](Cc1ccccc1)NC(=O)[C@H](CCC(N)=O)NC(=O)OCc1ccccc1)C(N)=O (Cbz-Gln-Phe-Lys-NH2)
20 | 134 µM | 6.8 µM |  |  |  |  | NCCCC[C@H](NC(=O)[C@H](Cc1ccccc1)NC(=O)c1c(F)c(F)c(F)c(F)c1F)C(N)=O
8.4 | 51 µM | 6.1 µM |  |  |  |  | NCCCC[C@H](NC(=O)[C@H](Cc1ccccc1)NC(=O)C1CCCCN1)C(N)=O (stereo partly drawn) (H-[ξPip]-Phe-Lys-NH2)
15 | 80 µM | 5.5 µM |  |  |  |  | NCCCC[C@H](NC(=O)[C@H](Cc1ccccc1)NC(=O)c1ccccn1)C(N)=O
30 | 148 µM | 5 µM |  |  |  |  | NCCCC[C@H](NC(=O)[C@H](Cc1ccccc1)NC(=O)c1ccc(N)nc1)C(N)=O
810 | 3410 µM | 4.2 µM | 11 | 13 | 47 µM | 56 µM | NCCCC[C@H](NC(=O)[C@H](Cc1ccccc1)NC(=O)OCc1ccccc1)C(N)=O
703 | 2460 µM | 3.5 µM |  |  |  |  | NCCC[C@H](NC(=O)[C@H](Cc1ccccc1)NC(=O)OCc1ccccc1)C(N)=O
18 | 56 µM | 3.1 µM |  |  |  |  | NCCCC[C@H](NC(=O)[C@H](Cc1c[nH]cn1)NC(=O)OCc1ccccc1)C(N)=O (Cbz-His-Lys-NH2)
28 | 74 µM | 2.6 µM |  |  |  |  | NCCCC[C@H](NC(=O)[C@H](Cc1ccc(-c2ccc(-c3ccccc3)cc2)cc1)NC(=O)OCc1ccccc1)C(N)=O
595 | 1550 µM | 2.6 µM |  |  |  |  | CNCCCC[C@H](NC(=O)[C@H](Cc1ccccc1)NC(=O)OCc1ccccc1)C(N)=O
156 | 389 µM | 2.5 µM |  |  |  |  | Cc1cccc(-c2ccc(C[C@H](NC(=O)OCc3ccccc3)C(=O)N[C@@H](CCCCN)C(N)=O)cc2)c1
113 | 261 µM | 2.3 µM |  |  |  |  | NCCCC[C@H](NC(=O)[C@H](Cc1ccccc1)NC(=O)c1ccc(Br)cc1)C(N)=O
21 | 38 µM | 1.8 µM |  |  |  |  | NCCCC[C@H](NC(=O)[C@H](Cc1ccc(-c2cccc(N)c2)cc1)NC(=O)OCc1ccccc1)C(N)=O
34 | 58 µM | 1.7 µM |  |  |  |  | NCCCC[C@H](NC(=O)[C@H](Cc1ccc(-c2cccc(Cl)c2)cc1)NC(=O)OCc1ccccc1)C(N)=O
66 | 113 µM | 1.7 µM |  |  |  |  | Cc1ccc(-c2ccc(C[C@H](NC(=O)OCc3ccccc3)C(=O)N[C@@H](CCCCN)C(N)=O)cc2)cc1
312 | 312 µM | 1 µM |  |  |  |  | CC(C)(C)c1ccc(C(=O)N[C@@H](Cc2ccccc2)C(=O)N[C@@H](CCCCN)C(N)=O)cc1
301 | 301 µM | 1 µM |  |  |  |  | NCCCC[C@H](NC(=O)[C@H](Cc1ccccc1)NC(=O)c1ccc2ccccc2c1)C(N)=O
1680 | 1490 µM | 0.89 µM | 319 | 46 | 284 µM | 41.1 µM | NCCCC[C@H](NC(=O)[C@H](Cc1ccccc1)NC(=O)[C@H](CCCCN)NC(=O)OCc1ccccc1)C(N)=O (Cbz-Lys-Phe-Lys-NH2)
2140 | 835 µM | 0.39 µM | 1640 | 51 | 639 µM | 20 µM | NCCCC[C@H](NC(=O)[C@H](Cc1ccccc1)NC(=O)[C@H](Cc1c[nH]c2ccccc12)NC(=O)OCc1ccccc1)C(N)=O (Cbz-Trp-Phe-Lys-NH2)
